Source: ChEMBL document CHEMBL3286128 (J Med Chem, 2014)
Calls of active or inactive are those of the source. The rule behind the calls is not given here.

Assays:
[1] = Retention time of the compound by HPLC analysis; type: physicochemical
Outline: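 Preparative HPLC run as a linear gradient of solvent B over 30 min, starting at 30% B and ending at 70% or 80% B depending on the compound. Retention time was taken at elution.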

[2] = tested on: Human immunodeficiency virus 1; experiment: Antiviral activity against HIV-1 harboring wild type integrase infected in human HOS cells pretreated with compound for 3 hrs by single-round HIV-1 infectivity assay in presence of 5% fetal bovine serum; type: functional, organism-based; conditions: Human immunodeficiency virus 1, HOS
Outline: (§1)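 VSV-g-pseudotyped single-round HIV-1 luciferase vector (WT or mutant IN) made in 293T cells by calcium phosphate transfection, supernatant harvested at 48 h. HOS cells were seeded the day before, then pretreated with compound, 11 serial dilutions from 10 μM to 0.0005 μM, at 37 °C for 3 h. Virus was added and cells kept 48 h at 37 °C. Luciferase was read and normalised to infectivity without compound.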

[3] = Selectivity index, ratio of CC50 for human HOS cells to EC50 for HIV-1 harboring wild type integrase infected in human HOS cells; type: toxicity, cell-based; conditions: read-out: Ratio CC50/EC50
Outline: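 HOS cells were exposed to compound and viability was read as ATP level by luciferase reporter. SI is CC50 divided by WT-vector EC50.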

[4] = tested on: Human immunodeficiency virus 1; experiment: Antiviral activity against HIV-1 harboring wild type integrase infected in human HOS cells pretreated with compound for 3 hrs by single-round HIV-1 infectivity assay in presence of 15% fetal bovine serum; type: functional, organism-based; conditions: Human immunodeficiency virus 1, HOS; outline: as §1
[5] = tested on: Human immunodeficiency virus 1; experiment: Antiviral activity against raltegravir-resistant HIV-1 harboring integrase G140S/Q148H double mutant infected in human HOS cells pretreated with compound for 3 hrs by single-round HIV-1 infectivity assay; type: functional, organism-based; conditions: Human immunodeficiency virus 1, HOS
[6] = tested on: Human immunodeficiency virus 1; experiment: Antiviral activity against INSTI-resistant HIV-1 harboring integrase G118R mutant infected in human HOS cells pretreated with compound for 3 hrs by single-round HIV-1 infectivity assay; type: functional, organism-based; conditions: Human immunodeficiency virus 1, HOS; outline: as §1
[7] = tested on: Human immunodeficiency virus 1; experiment: Antiviral activity against HIV-1 harboring wild type integrase infected in human HOS cells pretreated with compound for 3 hrs by single-round HIV-1 infectivity assay in presence of 10% fetal bovine serum; type: functional, organism-based; conditions: Human immunodeficiency virus 1, HOS; outline: as §1
[8] = tested on: Human immunodeficiency virus 1; experiment: Antiviral activity against INSTI-resistant HIV-1 harboring integrase R263K mutant infected in human HOS cells pretreated with compound for 3 hrs by single-round HIV-1 infectivity assay; type: functional, organism-based; conditions: Human immunodeficiency virus 1, HOS; outline: as §1
[9] = tested on: Human immunodeficiency virus 1; experiment: Ratio of EC50 for INSTI-resistant HIV-1 harboring integrase R263K mutant infected in human HOS cells to EC50 for HIV-1 harboring integrase wild type integrase infected in human HOS cells; type: functional
[10] = tested on: Human immunodeficiency virus 1; experiment: Ratio of EC50 for raltegravir-resistant HIV-1 harboring integrase N155H mutant infected in human HOS cells to EC50 for HIV-1 harboring integrase wild type integrase infected in human HOS cells; type: functional
[11] = tested on: Human immunodeficiency virus 1; experiment: Ratio of EC50 for raltegravir-resistant HIV-1 harboring integrase Y143R mutant infected in human HOS cells to EC50 for HIV-1 harboring integrase wild type integrase infected in human HOS cells; type: functional
[12] = tested on: Human immunodeficiency virus 1; experiment: Ratio of EC50 for raltegravir-resistant HIV-1 harboring integrase G140S/Q148H double mutant infected in human HOS cells to EC50 for HIV-1 harboring integrase wild type integrase infected in human HOS cells; type: functional
[13] = tested on: Human immunodeficiency virus 1; experiment: Antiviral activity against HIV-1 harboring wild type integrase infected in human HOS cells pretreated with compound for 3 hrs by single-round HIV-1 infectivity assay; type: functional, organism-based; conditions: Human immunodeficiency virus 1, HOS
[14] = biological target: Human immunodeficiency virus type 1 reverse transcriptase (Human immunodeficiency virus 1) (UniProt Q72547); experiment: Inhibition of HIV-1 RNase H activity of reverse transcriptase assessed as full length RNA level at 10 uM by agarose gel electrophoresis
HOS = experiment: Cytotoxicity against human HOS cells assessed as ATP level by luciferase reporter assay; type: cell-based
Outline: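 HOS cells were exposed to compound and viability was read as ATP level by luciferase reporter. […] SI is CC50 divided by WT-vector EC50.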

[15] = biological target: Human immunodeficiency virus type 1 reverse transcriptase (Human immunodeficiency virus 1) (UniProt Q72547); experiment: Inhibition of HIV-1 reverse transcriptase RNase H activity-mediated -8 cleavage assessed as retention of -17 cleavage after 10 to 15 mins by agarose gel electrophoresis
[16] = tested on: Human immunodeficiency virus 1; experiment: Ratio of EC50 for INSTI-resistant HIV-1 harboring integrase G118R mutant infected in human HOS cells to EC50 for HIV-1 harboring integrase wild type integrase infected in human HOS cells; type: functional
[17] = biological target: Human immunodeficiency virus type 1 reverse transcriptase (Human immunodeficiency virus 1) (UniProt Q72547); experiment: Inhibition of HIV-1 DNA-dependent DNA polymerase activity of reverse transcriptase after 60 mins by agarose gel electrophoresis
[18] = biological target: T1, Human immunodeficiency virus type 1 integrase (Human immunodeficiency virus 1, UniProt Q7ZJM1)
[19] = tested on: Human immunodeficiency virus 1; experiment: Antiviral activity against raltegravir-resistant HIV-1 harboring integrase N155H mutant infected in human HOS cells pretreated with compound for 3 hrs by single-round HIV-1 infectivity assay; type: functional, organism-based; conditions: Human immunodeficiency virus 1, HOS
[20] = biological target: T1, Human immunodeficiency virus type 1 integrase; experiment: Inhibition of strand transfer activity of HIV-1 integrase using [gamma-32P]-labeled DNA as substrate
Outline: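 Gel-based assay with radiolabelled oligonucleotide substrate and Mg2+ cofactor, measuring strand transfer by recombinant HIV-1 integrase. IC50 determined.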

[21] = tested on: Human immunodeficiency virus 1; experiment: Antiviral activity against raltegravir-resistant HIV-1 harboring integrase Y143R mutant infected in human HOS cells pretreated with compound for 3 hrs by single-round HIV-1 infectivity assay; type: functional, organism-based; conditions: Human immunodeficiency virus 1, HOS

T1 sequence (Q7ZJM1 whole entry): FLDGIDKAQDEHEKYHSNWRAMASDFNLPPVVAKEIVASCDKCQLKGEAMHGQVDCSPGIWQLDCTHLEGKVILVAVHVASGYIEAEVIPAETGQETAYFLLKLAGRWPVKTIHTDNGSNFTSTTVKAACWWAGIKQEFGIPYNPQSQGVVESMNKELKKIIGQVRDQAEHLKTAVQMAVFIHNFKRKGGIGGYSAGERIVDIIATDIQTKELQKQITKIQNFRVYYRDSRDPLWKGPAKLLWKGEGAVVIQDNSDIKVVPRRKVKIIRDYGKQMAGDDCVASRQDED

Question: What does the source list for COC(=O)CNc1c(C(=O)NCc2ccc(F)cc2F)c(=O)n(O)c2ncccc12?
Answer: Retention_time [1]: 28.4 min; EC50 [2]: 0.0038 µM; selectivity ratio [3]: > 65800; EC50 [4]: 0.003 µM; EC50 [5]: 0.036 µM; EC50 [6]: 0.041 µM; EC50 [7]: 0.003 µM; EC50 [8]: 0.026 µM; Ratio EC50 [9]: 7; Ratio EC50 [10]: 5; Ratio EC50 [11]: 1; Ratio EC50 [12]: 9; EC50 [13]: 0.0038 µM; inhibition [14]: inactive; CC50 (HOS): > 250 µM; inhibition [15]: Active; Ratio EC50 [16]: 11; inhibition [17]: Active; IC50 [18]: 0.71 µM; EC50 [19]: 0.019 µM; IC50 [20]: 0.021 µM; EC50 [21]: 0.0046 µM
